What was measured:
[1] = tested on: Human immunodeficiency virus 1; test: Antiviral activity against HIV1 3B harboring wild type reverse transcriptase infected in human MT4 cells assessed as protection against virus-induced cytopathic effect after 5 days by MTT assay; type: functional, organism-based; conditions: Human immunodeficiency virus 1, 3B, MT4, 120 h
Summary of the method: (§1)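 MT-4 cells, growing exponentially, were spun and resuspended at 6 × 10⁵ cells/mL. They were infected at the start together with compound, given as serial five-fold dilutions in triplicate wells, with mock-infected wells run in parallel. Viability was read by MTT after 5 days. EC₅₀ is the concentration giving 50% protection against viral cytopathic effect.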

[2] = Selectivity index, ratio of CC50 for human MT4 cells to EC50 for HIV2 ROD; type: toxicity, cell-based; conditions: read-out: Ratio CC50/EC50
Summary of the method: (§2)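 Selectivity index is CC₅₀/EC₅₀. Both values come from the same MTT assay in MT-4 cells: mock-infected and virus-infected (100-300 CCID₅₀) wells were run in parallel and read at day 5.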

[3] = Cytotoxicity against human MT4 cells after 5 days by MTT assay; type: cell-based
Summary of the method: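 Exponentially growing MT-4 cells resuspended at 6 × 10⁵ cells/mL and exposed to serial five-fold compound dilutions in triplicate, mock-infected alongside infected wells. Viability read by MTT assay at day 5. CC₅₀ = concentration reducing mock-infected cell viability by 50%.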

[4] = tested on: Human immunodeficiency virus 1; test: Antiviral activity against HIV1 RES056 harboring reverse transcriptase K103N/Y181C double mutant infected in human MT4 cells assessed as protection against virus-induced cytopathic effect after 5 days by MTT assay; type: functional, organism-based; conditions: Human immunodeficiency virus 1, RES056, MT4, 120 h; summary of the method: as §1
[5] = Selectivity index, ratio of CC50 for human MT4 cells to EC50 for HIV1 RES056; type: toxicity, cell-based; conditions: read-out: Ratio CC50/EC50; summary of the method: as §2
[6] = Selectivity index, ratio of CC50 for human MT4 cells to EC50 for HIV1 3B; type: toxicity, cell-based; conditions: read-out: Ratio CC50/EC50; summary of the method: as §2
[7] = tested on: Human immunodeficiency virus 2; test: Antiviral activity against HIV2 ROD infected in human MT4 cells assessed as protection against virus-induced cytopathic effect after 5 days by MTT assay; type: functional, organism-based; conditions: Human immunodeficiency virus 2, ISOLATE ROD, MT4, 120 h
Summary of the method: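 MT-4 cells resuspended at 6 × 10⁵ cells/mL after centrifugation at 200 g for 5 min. HIV-2 (ROD) added at 100-300 CCID₅₀. Test compound given as serial five-fold dilutions, triplicate wells. Viability of infected cells measured spectrophotometrically by MTT after 5 days. EC₅₀ = concentration giving 50% protection against viral cytopathic effect.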

[8] = molecular target: Human immunodeficiency virus type 1 reverse transcriptase (Human immunodeficiency virus 1, UniProt Q72547); test: Inhibition of HIV1 reverse transcriptase assessed as inhibition of biotinylated dUTP incorporation after 1 hr by ELISA
Summary of the method: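 Recombinant HIV-1 RT kit (colorimetric ELISA). Poly(A)·oligo(dT)₁₅ template/primer with DIG-dUTP, biotin-dUTP and dTTP, ±inhibitor, 1 h at 37 °C. Product captured on streptavidin plate (1 h, 37 °C), then anti-DIG-POD (1 h, 37 °C), ABTS developed at 25 °C, A405 read. IC₅₀ = concentration inhibiting biotin-dUTP incorporation by 50%.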

[9] = tested on: Human immunodeficiency virus 1; test: Antiviral activity against HIV1 harboring reverse transcriptase K101N mutant infected in human MT4 cells; type: functional, organism-based; conditions: Human immunodeficiency virus 1, MT4
[10] = tested on: Human immunodeficiency virus 1; test: Antiviral activity against HIV1 harboring wild type reverse transcriptase infected in human MT4 cells; type: functional, organism-based; conditions: Human immunodeficiency virus 1, MT4
[11] = tested on: Human immunodeficiency virus 1; test: Antiviral activity against HIV1 harboring reverse transcriptase Y181C mutant infected in human MT4 cells; type: functional, organism-based; conditions: Human immunodeficiency virus 1, MT4
[12] = tested on: Human immunodeficiency virus 1; test: Antiviral activity against HIV1 harboring reverse transcriptase K101N/Y181C double mutant infected in human MT4 cells; type: functional, organism-based; conditions: Human immunodeficiency virus 1, MT4

| Structure (SMILES) | EC50 [1] [µM] | selectivity ratio [2] | CC50 at 120 h [3] [µM] | EC50 [4] [µM] | selectivity ratio [5] | selectivity ratio [6] | EC50 [7] [µM] | IC50 [8] [µM] | EC50 [9] [µM] | EC50 [10] [µM] | EC50 [11] [µM] | EC50 [12] [µM] |
| --- | --- | --- | --- | --- | --- | --- | --- | --- | --- | --- | --- | --- |
| Cc1cc(C#N)cc(C)c1Oc1cc(Nc2ccc(C#N)cc2)[nH]c(=O)c1Cl | 7.2 | 1 | > 319 | > 319 | 1 | > 44 | > 319 |  |  |  |  |  |
| Cc1cc(C)c(Oc2cc(Nc3ccc(C#N)cc3)[nH]c(=O)c2)c(C)c1 | 0.37 | < 1 | 32 | > 32 | < 1 | 87 | > 32 | 39 |  |  |  |  |
| Cc1cc(C#N)cc(C)c1Oc1cc(Nc2ccc(C#N)cc2)[nH]c(=O)c1 | 0.15 | < 1 | 25 | > 25 | < 1 | 166 | > 25 | 5.2 |  |  |  |  |
| Cc1cccc(C)c1Oc1cc(Nc2ccc(C#N)cc2)[nH]c(=O)c1 | 1.4 | < 1 | 36 | > 36 | < 1 | 26 | > 36 |  |  |  |  |  |
| Cc1cc(C)cc(Oc2cc(Nc3ccc(C#N)cc3)[nH]c(=O)c2)c1 | > 46 | < 1 | 46 |  |  | < 1 | > 46 |  |  |  |  |  |
| Cc1cc(C)c(Oc2cc(Nc3ccc(C#N)cc3)[nH]c(=O)c2I)c(C)c1 | 5.6 | < 1 | 34 | > 34 | < 1 | 6 | > 34 |  |  |  |  |  |
| Cc1cc(C)c(Oc2cc(Nc3ccc(C#N)cc3)[nH]c(=O)c2Br)c(C)c1 | 32 | 1 | > 294 | > 294 | 1 | > 9 | > 294 |  |  |  |  |  |
| Cc1cc(C)c(Oc2cc(Nc3ccc(C#N)cc3)[nH]c(=O)c2Cl)c(C)c1 | 9.3 | 1 | > 329 | > 329 | 1 | > 35 | > 329 |  |  |  |  |  |
| Cc1cc(C#N)cc(C)c1Oc1cc(Nc2ccc(C#N)cc2)[nH]c(=O)c1I | 2.9 | 1 | > 259 | > 259 | 1 | > 89 | > 259 |  |  |  |  |  |
| Cc1cc(C#N)cc(C)c1Oc1cc(Nc2ccc(C#N)cc2)[nH]c(=O)c1Br | 1.2 | 1 | > 287 | > 287 | 1 | > 244 | > 287 |  |  |  |  |  |
| Cc1cccc(C)c1Oc1cc(Nc2ccc(C#N)cc2)[nH]c(=O)c1I | 1.7 | < 1 | 28 | > 28 | < 1 | 16 | > 28 |  |  |  |  |  |
| Cc1cccc(C)c1Oc1cc(Nc2ccc(C#N)cc2)[nH]c(=O)c1Br | 3.6 | < 1 | 63 | > 63 | < 1 | 17 | > 63 |  |  |  |  |  |
| Cc1cccc(C)c1Oc1cc(Nc2ccc(C#N)cc2)[nH]c(=O)c1Cl | 2.4 | < 1 | 29 | > 29 | < 1 | 12 | > 29 |  |  |  |  |  |
| Cc1cc(C)cc(Oc2cc(Nc3ccc(C#N)cc3)[nH]c(=O)c2I)c1 | > 24 | < 1 | 24 |  |  | < 1 | > 24 |  |  |  |  |  |
| Cc1cc(C)cc(Oc2cc(Nc3ccc(C#N)cc3)[nH]c(=O)c2Br)c1 | > 19 | < 1 | 19 |  |  | < 1 | > 19 |  |  |  |  |  |
| Cc1cc(C)cc(Oc2cc(Nc3ccc(C#N)cc3)[nH]c(=O)c2Cl)c1 | > 21 | < 1 | 21 |  |  | < 1 | > 21 |  |  |  |  |  |
| COc1cc(Oc2c(C)cc(C)cc2C)cc(Nc2ccc([N+](=O)[O-])cc2)n1 | > 7.2 | < 1 | 7.2 |  |  | < 1 | > 7.2 |  |  |  |  |  |
| COc1cc(Oc2c(C)cc(C)cc2C)cc(Nc2ccc(C)cc2)n1 | > 35 | < 1 | 35 |  |  | < 1 | > 35 |  |  |  |  |  |
| COc1cc(Oc2c(C)cc(C)cc2C)cc(Nc2ccc(C#N)cc2)n1 | 0.84 | < 1 | 29 | > 29 | < 1 | 35 | > 29 |  |  |  |  |  |
| COc1cc(Oc2c(C)cc(C#N)cc2C)cc(Nc2ccc(C#N)cc2)n1 | 0.7 | ≤ 1 | > 147 | > 147 | 1 | ≥ 211 | > 147 |  |  |  |  |  |
| COc1cc(Oc2c(C)cccc2C)cc(Nc2ccc(C#N)cc2)n1 | > 8.5 | < 1 | 8.5 |  |  | < 1 | > 8.8 |  |  |  |  |  |
| COc1cc(Oc2cc(C)cc(C)c2)cc(Nc2ccc(C#N)cc2)n1 | > 20 | < 1 | 20 |  |  | < 1 | > 20 |  |  |  |  |  |
| Cc1cc(C)c(Oc2cc(Nc3ccc([N+](=O)[O-])cc3)[nH]c(=O)c2)c(C)c1 | 1.4 | < 1 | 26 | > 26 | < 1 | 19 | > 26 |  |  |  |  |  |
| Cc1ccc(Nc2cc(Oc3c(C)cc(C)cc3C)cc(=O)[nH]2)cc1 | 1.4 | < 1 | 37 | > 37 | < 1 | 26 | > 37 |  |  |  |  |  |
| Cc1cc(C)cc(Oc2c(CSCc3ccco3)c(C)[nH]c(=O)c2I)c1 |  |  |  |  |  |  |  |  | 0.001 | 0.002 | 0.005 | 0.004 |
| CC(C)Nc1cccnc1N1CCN(C(=O)c2cc3cc(NS(C)(=O)=O)ccc3[nH]2)CC1 [DELAVIRDINE] | 0.91 |  | > 36 | > 36 |  | > 40 |  |  |  |  |  |  |
| Cc1cc(C#N)cc(C)c1Oc1nc(Nc2ccc(C#N)cc2)nc(N)c1Br [ETRAVIRINE] |  |  |  |  |  |  |  |  | 0.0012 |  |  | 0.0043 |
| Cc1ccnc2c1NC(=O)c1cccnc1N2C1CC1 [NEVIRAPINE] |  |  | > 15 |  |  |  |  |  |  |  |  |  |
| Cc1cc(/C=C/C#N)cc(C)c1Nc1ccnc(Nc2ccc(C#N)cc2)n1 [RILPIVIRINE] |  |  |  |  |  |  |  |  | 0.0003 |  |  |  |

From ChEMBL document CHEMBL3120159, “Discovery of 2-pyridone derivatives as potent HIV-1 NNRTIs using molecular hybridization based on crystallographic overlays” (Bioorg Med Chem, 2014)
